Tests used:
[1] = biological target: Hepatocyte growth factor receptor (Homo sapiens, UniProt P08581); experiment: Inhibition of recombinant c-met by HTRF assay
[2] = biological target: High affinity nerve growth factor receptor (Homo sapiens, UniProt P04629); experiment: Inhibition of TRKA
[3] = biological target: Macrophage-stimulating protein receptor (Homo sapiens, UniProt Q04912); experiment: Inhibition of RON
[4] = biological target: T1, Receptor-type tyrosine-protein kinase FLT3 (Homo sapiens, UniProt P36888); experiment: Inhibition of FLT3
T1 sequence (P36888 whole entry): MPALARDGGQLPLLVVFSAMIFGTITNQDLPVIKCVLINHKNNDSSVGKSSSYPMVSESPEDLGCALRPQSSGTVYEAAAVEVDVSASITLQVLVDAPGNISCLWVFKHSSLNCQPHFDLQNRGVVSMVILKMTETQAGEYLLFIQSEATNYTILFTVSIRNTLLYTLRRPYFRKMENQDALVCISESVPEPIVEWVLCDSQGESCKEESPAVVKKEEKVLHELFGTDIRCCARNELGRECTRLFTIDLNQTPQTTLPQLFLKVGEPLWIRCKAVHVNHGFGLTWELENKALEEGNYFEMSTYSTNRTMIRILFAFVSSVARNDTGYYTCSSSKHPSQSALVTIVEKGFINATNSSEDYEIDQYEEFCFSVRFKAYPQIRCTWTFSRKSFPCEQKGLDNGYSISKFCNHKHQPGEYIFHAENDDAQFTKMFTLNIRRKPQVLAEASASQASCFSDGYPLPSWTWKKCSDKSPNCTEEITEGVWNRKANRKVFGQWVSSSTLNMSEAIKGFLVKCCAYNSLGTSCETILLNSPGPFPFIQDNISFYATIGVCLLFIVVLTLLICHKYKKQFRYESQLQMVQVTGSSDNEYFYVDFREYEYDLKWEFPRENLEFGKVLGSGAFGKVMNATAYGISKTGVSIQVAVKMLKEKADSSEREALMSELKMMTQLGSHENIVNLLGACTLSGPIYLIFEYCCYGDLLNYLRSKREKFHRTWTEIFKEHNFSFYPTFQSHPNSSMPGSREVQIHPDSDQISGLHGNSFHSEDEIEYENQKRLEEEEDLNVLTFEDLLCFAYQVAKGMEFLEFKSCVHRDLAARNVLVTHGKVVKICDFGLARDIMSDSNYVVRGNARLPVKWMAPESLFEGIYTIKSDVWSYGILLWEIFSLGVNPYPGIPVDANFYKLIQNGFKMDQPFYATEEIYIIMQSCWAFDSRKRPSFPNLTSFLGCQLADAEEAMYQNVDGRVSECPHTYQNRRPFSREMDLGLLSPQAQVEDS

SNU-5 = experiment: Growth inhibition of c-met-amplified human SNU5 cells after 72 hrs by MTS assay; type: functional; details: SNU-5, 72 h
[5] = Growth inhibition of c-met-amplified human Hs 746T cells after 72 hrs by MTS assay; type: functional; details: Hs746T
MKN-45 = experiment: Growth inhibition of c-met-amplified human MKN45 cells after 72 hrs by MTS assay; type: functional; details: MKN-45, 72 h
NCI-N87 = experiment: Growth inhibition of c-met-independent human NCI-N87 cells after 72 hrs by MTS assay; type: functional; details: NCI-N87, 72 h
Aurora kinase A = biological target: T2, Aurora kinase A (Homo sapiens, UniProt O14965); experiment: Inhibition of AurA
T2 sequence (O14965 whole entry): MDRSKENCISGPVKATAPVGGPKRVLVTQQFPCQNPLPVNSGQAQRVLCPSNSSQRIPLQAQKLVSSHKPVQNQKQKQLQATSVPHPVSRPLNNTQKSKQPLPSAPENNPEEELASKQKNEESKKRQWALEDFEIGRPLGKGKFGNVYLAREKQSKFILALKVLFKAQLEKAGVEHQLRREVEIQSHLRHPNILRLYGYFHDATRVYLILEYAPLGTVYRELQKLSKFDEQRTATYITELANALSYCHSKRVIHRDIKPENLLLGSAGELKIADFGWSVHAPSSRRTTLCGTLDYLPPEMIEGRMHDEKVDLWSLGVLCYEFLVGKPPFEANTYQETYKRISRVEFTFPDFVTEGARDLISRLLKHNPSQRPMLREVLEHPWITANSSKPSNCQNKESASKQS

[6] = Oral bioavailability in rat at 10 mg/kg; type: ADME, organism-based; details: in vivo
Method in brief: (§1)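 Rat pharmacokinetics: 10 mg/kg dose given, three rats per group.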

[7] = Cmax in rat at 10 mg/kg, po; type: ADME, organism-based; set-up: dose 10 mg/kg, route oral; details: in vivo; method in brief: as §1
[8] = Clearance in rat at 10 mg/kg, iv; type: ADME, organism-based; set-up: dose 10 mg/kg, route intravenous; details: in vivo; method in brief: as §1
[9] = Volume of distribution at steady state in rat at 10 mg/kg, iv; type: ADME, organism-based; set-up: dose 10 mg/kg, route intravenous; details: in vivo, read-out: Vdss; method in brief: as §1
[10] = AUC in rat at 10 mg/kg, iv; type: ADME, organism-based; set-up: dose 10 mg/kg, route intravenous; details: plasma; method in brief: as §1
[11] = AUC in rat at 10 mg/kg, po; type: ADME, organism-based; set-up: dose 10 mg/kg, route oral; details: plasma; method in brief: as §1

Chain of Hepatocyte growth factor receptor (P08581 whole entry): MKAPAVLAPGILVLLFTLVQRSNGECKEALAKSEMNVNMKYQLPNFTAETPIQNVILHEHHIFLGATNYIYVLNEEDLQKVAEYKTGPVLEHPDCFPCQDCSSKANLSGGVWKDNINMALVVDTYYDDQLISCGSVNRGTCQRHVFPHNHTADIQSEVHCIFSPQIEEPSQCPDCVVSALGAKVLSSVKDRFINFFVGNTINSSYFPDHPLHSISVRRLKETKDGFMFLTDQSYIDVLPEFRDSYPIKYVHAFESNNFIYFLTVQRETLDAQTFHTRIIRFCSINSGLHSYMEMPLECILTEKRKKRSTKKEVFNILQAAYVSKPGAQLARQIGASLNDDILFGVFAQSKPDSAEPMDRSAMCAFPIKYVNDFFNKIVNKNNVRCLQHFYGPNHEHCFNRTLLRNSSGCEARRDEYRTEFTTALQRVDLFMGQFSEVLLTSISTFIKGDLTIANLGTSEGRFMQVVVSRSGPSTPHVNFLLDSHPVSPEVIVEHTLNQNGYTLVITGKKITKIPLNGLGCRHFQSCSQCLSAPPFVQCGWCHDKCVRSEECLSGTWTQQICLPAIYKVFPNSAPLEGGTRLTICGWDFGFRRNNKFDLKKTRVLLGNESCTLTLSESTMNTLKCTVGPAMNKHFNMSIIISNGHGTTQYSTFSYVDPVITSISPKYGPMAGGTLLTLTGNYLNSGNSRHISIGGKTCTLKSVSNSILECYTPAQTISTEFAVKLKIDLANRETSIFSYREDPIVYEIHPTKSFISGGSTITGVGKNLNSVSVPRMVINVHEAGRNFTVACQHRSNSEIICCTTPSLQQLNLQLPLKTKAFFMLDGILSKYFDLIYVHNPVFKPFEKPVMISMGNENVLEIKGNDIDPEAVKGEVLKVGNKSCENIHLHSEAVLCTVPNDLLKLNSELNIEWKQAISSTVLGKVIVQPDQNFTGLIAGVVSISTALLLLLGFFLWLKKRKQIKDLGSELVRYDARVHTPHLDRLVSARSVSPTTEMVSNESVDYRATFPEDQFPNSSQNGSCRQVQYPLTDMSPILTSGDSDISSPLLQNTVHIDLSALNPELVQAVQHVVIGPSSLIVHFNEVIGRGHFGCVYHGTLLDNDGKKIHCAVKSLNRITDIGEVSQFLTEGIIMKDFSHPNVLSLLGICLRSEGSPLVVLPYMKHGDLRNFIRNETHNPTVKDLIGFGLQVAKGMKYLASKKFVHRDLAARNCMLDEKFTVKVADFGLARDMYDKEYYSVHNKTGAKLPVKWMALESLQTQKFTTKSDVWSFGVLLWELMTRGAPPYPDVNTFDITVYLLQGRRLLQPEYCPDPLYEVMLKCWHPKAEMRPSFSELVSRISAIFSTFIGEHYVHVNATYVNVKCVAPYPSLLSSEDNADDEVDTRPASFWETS
Chain of High affinity nerve growth factor receptor (P04629 whole entry): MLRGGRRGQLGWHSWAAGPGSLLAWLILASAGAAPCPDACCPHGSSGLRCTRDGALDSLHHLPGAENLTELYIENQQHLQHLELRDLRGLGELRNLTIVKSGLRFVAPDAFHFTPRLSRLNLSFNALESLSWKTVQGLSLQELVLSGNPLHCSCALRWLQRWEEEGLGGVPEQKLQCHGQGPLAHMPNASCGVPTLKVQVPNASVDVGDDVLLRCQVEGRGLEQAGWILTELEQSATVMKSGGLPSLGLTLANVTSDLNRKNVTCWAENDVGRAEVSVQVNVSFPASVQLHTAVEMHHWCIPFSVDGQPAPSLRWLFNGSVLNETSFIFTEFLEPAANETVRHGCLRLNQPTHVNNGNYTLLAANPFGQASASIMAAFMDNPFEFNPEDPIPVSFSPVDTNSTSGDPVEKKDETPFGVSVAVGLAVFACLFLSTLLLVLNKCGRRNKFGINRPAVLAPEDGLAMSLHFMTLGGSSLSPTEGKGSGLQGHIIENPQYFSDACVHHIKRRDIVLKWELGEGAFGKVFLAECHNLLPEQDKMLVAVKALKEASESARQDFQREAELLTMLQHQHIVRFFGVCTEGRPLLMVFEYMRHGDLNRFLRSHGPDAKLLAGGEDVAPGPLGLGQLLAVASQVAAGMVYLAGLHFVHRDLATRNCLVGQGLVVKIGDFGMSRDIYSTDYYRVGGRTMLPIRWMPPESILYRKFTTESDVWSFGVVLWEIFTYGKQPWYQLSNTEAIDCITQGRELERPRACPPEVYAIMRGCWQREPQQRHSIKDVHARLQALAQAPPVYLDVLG
Chain of Macrophage-stimulating protein receptor (Q04912 25-304 limits assumed): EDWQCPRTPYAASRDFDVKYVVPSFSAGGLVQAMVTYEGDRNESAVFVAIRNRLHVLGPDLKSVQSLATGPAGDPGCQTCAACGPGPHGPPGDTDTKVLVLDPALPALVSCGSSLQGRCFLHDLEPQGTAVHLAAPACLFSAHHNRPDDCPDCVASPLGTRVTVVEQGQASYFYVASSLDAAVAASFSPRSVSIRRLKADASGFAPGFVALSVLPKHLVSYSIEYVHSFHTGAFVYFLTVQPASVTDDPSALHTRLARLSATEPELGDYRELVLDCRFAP
Chain of Macrophage-stimulating protein receptor (Q04912 310-1400 limits assumed): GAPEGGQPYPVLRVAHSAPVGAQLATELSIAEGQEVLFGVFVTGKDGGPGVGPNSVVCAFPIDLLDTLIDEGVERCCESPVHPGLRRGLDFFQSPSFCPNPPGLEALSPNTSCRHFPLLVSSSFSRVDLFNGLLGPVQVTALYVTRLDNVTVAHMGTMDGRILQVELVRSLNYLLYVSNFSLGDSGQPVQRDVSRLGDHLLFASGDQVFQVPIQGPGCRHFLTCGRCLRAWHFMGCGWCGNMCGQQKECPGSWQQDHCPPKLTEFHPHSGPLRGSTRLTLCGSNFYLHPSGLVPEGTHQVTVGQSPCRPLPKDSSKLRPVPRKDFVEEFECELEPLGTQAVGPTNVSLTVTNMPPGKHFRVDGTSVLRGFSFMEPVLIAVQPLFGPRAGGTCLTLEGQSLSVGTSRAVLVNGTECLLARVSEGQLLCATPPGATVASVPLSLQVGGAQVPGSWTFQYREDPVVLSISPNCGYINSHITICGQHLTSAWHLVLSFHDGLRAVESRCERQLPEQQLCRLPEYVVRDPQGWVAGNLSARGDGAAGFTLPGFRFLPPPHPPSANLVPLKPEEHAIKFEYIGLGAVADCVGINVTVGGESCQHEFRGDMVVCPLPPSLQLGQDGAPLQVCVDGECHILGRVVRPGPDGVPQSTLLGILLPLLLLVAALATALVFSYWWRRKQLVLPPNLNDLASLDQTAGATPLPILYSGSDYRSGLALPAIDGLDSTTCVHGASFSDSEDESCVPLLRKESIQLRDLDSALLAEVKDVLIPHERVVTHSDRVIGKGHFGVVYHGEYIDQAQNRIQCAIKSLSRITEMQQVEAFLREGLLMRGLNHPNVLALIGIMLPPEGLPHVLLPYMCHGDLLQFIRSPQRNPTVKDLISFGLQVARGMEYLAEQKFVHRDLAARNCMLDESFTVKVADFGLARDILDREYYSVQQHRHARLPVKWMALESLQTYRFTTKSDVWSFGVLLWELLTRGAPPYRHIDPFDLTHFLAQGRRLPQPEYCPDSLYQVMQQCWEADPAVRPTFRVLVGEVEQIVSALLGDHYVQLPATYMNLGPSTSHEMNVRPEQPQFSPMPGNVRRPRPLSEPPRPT

Row | Structure (SMILES) | IC50 [1] | GI50 (SNU-5) | GI50 (MKN-45) | GI50 [5] | GI50 (NCI-N87) | other results
1 | Cc1ccccc1-c1ccc2nnc(Cc3cccc4c(=O)[nH]ccc34)n2n1 | 72 nM |  |  |  |  | 
2 | O=c1[nH]ccc2c(Cc3nnc4ccc(-c5csc6ccccc56)nn34)cccc12 | 14 nM |  |  |  |  | 
3 | O=c1[nH]ccc2c(Cc3nnc4ccc(N5CCCCC5)nn34)cccc12 | 29 nM |  |  |  |  | 
4 | O=c1[nH]ccc2c(Cc3nnc4ccc(-c5cccnc5)nn34)cccc12 | 5 nM | 450 nM | 420 nM | 400 nM | > 10 µM | 
5 | O=c1[nH]ccc2c(Cc3nnc4ccc(N5CCCC5)nn34)cccc12 | 27 nM |  |  |  |  | 
6 | CCn1ccc2c(Cc3nnc4ccc(-c5cccc(F)c5)nn34)cccc2c1=O | 72 nM |  |  |  |  | 
7 | O=c1[nH]ccc2c(Cc3nnc4ccc(-c5cn[nH]c5)nn34)cccc12 | 5 nM |  |  |  |  | 
8 | O=c1[nH]ccc2c(Cc3nnc4ccc(-c5cnn(C6CCNCC6)c5)nn34)cccc12 | 27 nM |  |  |  |  | 
9 | O=c1[nH]ccc2c(Cc3nnc4ccc(-c5cccc(Cl)c5)nn34)cccc12 | 7 nM | 19 nM | 11 nM | 53 nM | > 10 µM | 
10 | Cn1ccc2c(Cc3nnc4ccc(-c5cccc(F)c5)nn34)cccc2c1=O | 73 nM |  |  |  |  | 

Continued, in another order:

Row | IC50 [1] | GI50 (SNU-5) | GI50 (MKN-45) | Structure (SMILES) | GI50 [5] | GI50 (NCI-N87) | other results
11 | 2 nM | 690 nM | 130 nM | Cn1cc(-c2ccc3nnc(Cc4cccc5c(=O)[nH]ccc45)n3n2)cn1 | 64 nM | > 10 µM | IC50 [2]: > 10 µM; IC50 [3]: > 10 µM; IC50 [4]: > 10 µM; IC50 (Aurora kinase A): > 10 µM
12 | 4 nM | 56 nM | 32 nM | O=c1[nH]ccc2c(Cc3nnc4ccc(-c5ccsc5)nn34)cccc12 | 170 nM | > 10 µM | 
13 | 4 nM |  |  | O=c1[nH]ccc2c(Cc3nnc4ccc(-c5cccc([N+](=O)[O-])c5)nn34)cccc12 |  |  | 
14 | 3 nM | 1100 nM | 470 nM | O=c1[nH]ccc2c(Cc3nnc4ccc(-c5cccc(O)c5)nn34)cccc12 | 600 nM | > 10 µM | 
15 | 5 nM | 130 nM | 95 nM | COc1cccc(-c2ccc3nnc(Cc4cccc5c(=O)[nH]ccc45)n3n2)c1 | 100 nM | > 10 µM | 
16 | 3 nM | 120 nM | 36 nM | N#Cc1cccc(-c2ccc3nnc(Cc4cccc5c(=O)[nH]ccc45)n3n2)c1 | 59 nM | > 10 µM | 
17 | 4 nM |  |  | O=c1[nH]ccc2c(Cc3nnc4ccc(-c5ccccc5Cl)nn34)cccc12 |  |  | 
18 | 2 nM |  |  | O=c1[nH]ccc2c(Cc3nnc4ccc(-c5cnn(CCO)c5)nn34)cccc12 |  |  | 
19 | 3 nM | 59 nM | 38 nM | O=c1[nH]ccc2c(Cc3nnc4ccc(-c5ccccc5)nn34)cccc12 | 71 nM | > 10 µM | bioavailability [6]: 35%; Cmax [7]: 300 ng/mL; IC50 [2]: > 10 µM; clearance [8]: 13.3 mL/min/kg; Vd [9]: 6.4 L/kg; IC50 [3]: > 10 µM; IC50 [4]: > 10 µM; AUC [10]: 11200 ng·h/mL; AUC [11]: 3900 ng·h/mL; IC50 (Aurora kinase A): > 10 µM
20 | 3 nM | 52 nM | 42 nM | O=c1[nH]ccc2c(Cc3nnc4ccc(-c5cccc(F)c5)nn34)cccc12 | 130 nM | > 10 µM | 

Reference: ChEMBL document CHEMBL1921685, “Design and synthesis of triazolopyridazines substituted with methylisoquinolinone as selective c-Met kinase inhibitors” (Bioorg Med Chem Lett, 2011)
